Source: PubChem BioAssay AID1526 (The Scripps Research Institute Molecular Screening Center, 2009)
Some of the results follow. A number with no mark means an inactive call. Activity calls are given as the source filed them.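 How the source made its calls: active means activation above a set limit derived from the earlier primary screen (cut at about 12% in these data); inactive means the rest.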

Biological target: Mucolipin-3 (Homo sapiens) (UniProt Q8TDD5)
Assay: human TRPML3 channel agonists, confirmation, cell-based, HEK293 TRPML3-YFP, Fluo-8 calcium, triplicate (AID 1526)
Conditions: Fluo-8 calcium fluorescence, at 3 µM, stronger effect = higher value, 100% set by carbachol, 0% by DMSO
Procedure, shortened: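 Test system: HEK293 line with stable human TRPML3-YFP; times: calcium dye loading 1 h at 37 °C, fluorescence read 125 s; signal: Fluo-8 calcium dye fluorescence; compound: one 3 µM nominal concentration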

Sequence of Mucolipin-3 (Homo sapiens) (Q8TDD5 whole entry, looked up): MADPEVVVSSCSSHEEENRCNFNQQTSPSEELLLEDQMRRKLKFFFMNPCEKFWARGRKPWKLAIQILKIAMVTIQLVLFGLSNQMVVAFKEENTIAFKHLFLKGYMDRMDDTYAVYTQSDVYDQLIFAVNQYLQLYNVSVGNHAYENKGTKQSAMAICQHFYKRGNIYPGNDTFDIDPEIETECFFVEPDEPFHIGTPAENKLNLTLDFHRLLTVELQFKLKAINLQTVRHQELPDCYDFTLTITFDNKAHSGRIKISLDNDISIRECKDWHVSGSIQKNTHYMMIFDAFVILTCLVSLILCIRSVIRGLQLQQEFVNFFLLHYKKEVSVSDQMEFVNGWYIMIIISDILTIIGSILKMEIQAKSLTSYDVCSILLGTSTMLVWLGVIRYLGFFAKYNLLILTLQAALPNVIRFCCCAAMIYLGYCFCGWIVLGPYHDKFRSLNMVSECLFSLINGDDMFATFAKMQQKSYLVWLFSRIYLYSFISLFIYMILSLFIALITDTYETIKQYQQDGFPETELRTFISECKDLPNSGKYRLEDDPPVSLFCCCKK

SMILES	activation
c1ccc2c(C[n+]3csc4ccccc43)cccc2c1	58% (active)
COc1ccccc1N(CC(=O)N1CCCCC1)S(=O)(=O)c1ccccc1	169% (active)
C=C(C)Cn1c(C)cc(C)c(S(=O)(=O)c2ccccc2C)c1=O	27.8% (active)
COc1cc(/C=C(\C#N)c2nc3c(s2)CC(C)CC3)ccc1O (stereo not drawn)	6.5%
CCOC(=O)C1=C(NC(=S)NC(=O)c2ccccc2)c2ccccc2CC1(C)C	43.6% (active)
CC1=CC(C)(C)N(C(=O)CSc2nnc(-c3ccccc3)o2)c2ccc(C)cc21	48.3% (active)
COc1ccc(N(CCC#N)S(=O)(=O)c2ccc(Cl)cc2)cc1	9.45%
CC1CCCC(C)N1C(=O)CN1CCN(c2nc(-c3ccc(F)cc3)cs2)CC1 (stereo not drawn)	20.4% (active)
CC1(C)CCCC2=C1CC1C(=O)N(c3ccccc3)C(=O)C1C2 (stereo not drawn)	14.2% (active)
COc1ccc(Cl)cc1N(CC(=O)N1CCCCC1)S(C)(=O)=O	71.9% (active)
O=C(CC(O)(C(F)(F)F)C(F)(F)F)Nc1ccc(Cl)c(Cl)c1	13.9% (active)
O=S(=O)(Nc1ccccc1N1CCOCC1)c1ccc(Cl)s1	63% (active)
CCOc1ccc(S(=O)(=O)N2CCCCCC2)c2ccccc12	129% (active)
CCN(CC)C(=O)CC1(c2ccccc2OC)CCOC(C(C)C)C1 (stereo not drawn)	14.7% (active)
Cc1cccc(C)c1N1CCN(S(=O)(=O)N2CCCCC2)CC1	79.3% (active)
COc1ccc(S(=O)(=O)N2CCCC2)c(C)c1C	13.6% (active)
CCN(CC)S(=O)(=O)c1ccc2c3c(cccc13)C(=O)S2	10.5%
COc1ccc(-c2noc(CN(C)S(=O)(=O)c3ccc(C)cc3)n2)cc1	111% (active)
